From ChEMBL document CHEMBL4689842, “EUbOPEN Chemogenomics Library wave 1” (2021)

What was measured:
Format in all cases: toxicity, cell-based
HEK-293T = assay: Incucyte cell viability with HEK293T; details: human, 10 µM, compound concentration 10 uM; note: filed as whole numbers so only -1 and 0 and 1 occur
U2OS [1] = assay: Incucyte cell viability with U2OS; details: human, 10 µM, compound concentration 10 uM; note: filed as whole numbers so only -1 and 0 and 1 occur
Fibroblast = assay: Incucyte cell viability with human fibroblast; details: 10 µM, compound concentration 10 uM; note: filed as whole numbers so only -1 and 0 and 1 occur
U2OS [2] = assay: Multiplex assay against U2OS; details: human
Method in brief: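 Four dyes were applied at seeding to live cells: Hoechst33342, BioTracker Green Microtubule Cytoskeleton Dye, MitoTracker Red and Annexin V Alexa Fluor 680. Imaging after compound addition used a CQ1 microscope at 37°C and 5% CO2. CellPathfinder machine-learning gating then sorted cells into Hoechst high-intensity objects or normal cells, normal cells into healthy, pyknosed or fragmented nuclei, and pyknosed cells into mitotic or apoptotic, with tubulin, mitochondrial-mass and membrane-permeability phenotypes given as per cents of healthy-nucleus cells.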

[3] = 0 h, replicate number 1, timepoint 0 hours
[4] = 6 h, replicate number 1, timepoint 6 hours
[5] = 24 h, replicate number 1, timepoint 24 hours
[6] = 12 h, replicate number 1, timepoint 12 hours
[7] = 18 h, replicate number 1, timepoint 18 hours
[8] = 12 h, 1 µM, compound concentration 1 uM, replicate 1
[9] = 12 h, 1 µM, compound concentration 1 uM, replicate 2
[10] = 12 h, 10 µM, compound concentration 10 uM, replicate 1
[11] = 12 h, 10 µM, compound concentration 10 uM, replicate 2
[12] = 24 h, 1 µM, compound concentration 1 uM, replicate 1
[13] = 24 h, 1 µM, compound concentration 1 uM, replicate 2
[14] = 24 h, 10 µM, compound concentration 10 uM, replicate 1
[15] = 24 h, 10 µM, compound concentration 10 uM, replicate 2

CCOc1ccn(-c2ccc(F)cc2)c(=O)c1C(=O)Nc1ccc(Oc2ccnc(N)c2Cl)c(F)c1 [BMS-777607]
Growth Rate (HEK-293T; [3]): 1
Growth Rate (HEK-293T; [4]): 0
Growth Rate (HEK-293T; 12 h, replicate number 2, timepoint 12 hours): 1
Growth Rate (HEK-293T; [5]): 1
Growth Rate (HEK-293T; 24 h, replicate number 2, timepoint 24 hours): 0
Growth Rate (U2OS [1]; [3]): 1
Growth Rate (U2OS [1]; 0 h, replicate number 2, timepoint 0 hours): 0
Growth Rate (U2OS [1]; [4]): 0
Growth Rate (U2OS [1]; [6]): 0
Growth Rate (U2OS [1]; [7]): 0
Growth Rate (U2OS [1]; [5]): 0
Growth Rate (Fibroblast; [4]): 0
Growth Rate (Fibroblast; [6]): 0
Growth Rate (Fibroblast; [7]): 0
Growth Rate (Fibroblast; [5]): 0
Population Apoptotic (%) (U2OS [2]; [8]): 41%
Population Healthy Nuclei (%) (U2OS [2]; [8]): 88%
Population Hoechst High Intensity Objects (%) (U2OS [2]; [8]): 4%
Population Membrane Permeable-Phenotype (%) (U2OS [2]; [8]): 35%
Population Mitochondria Different-Phenotype (%) (U2OS [2]; [8]): 11%
Population Mitotic Cells (%) (U2OS [2]; [8]): 58%
Population Normal (%) (U2OS [2]; [8]): 95%
Population Pyknosed Nuclei (%) (U2OS [2]; [8]): 6%
Total Cell Count (U2OS [2]; [8]): 190
Population Apoptotic (%) (U2OS [2]; [9]): 28%
Population Fragmented Nuclei (%) (U2OS [2]; [9]): 4%
Population Healthy Nuclei (%) (U2OS [2]; [9]): 86%
Population Hoechst High Intensity Objects (%) (U2OS [2]; [9]): 13%
Population Membrane Permeable-Phenotype (%) (U2OS [2]; [9]): 40%
Population Mitochondria Different-Phenotype (%) (U2OS [2]; [9]): 31%
Population Mitotic Cells (%) (U2OS [2]; [9]): 71%
Population Normal (%) (U2OS [2]; [9]): 86%
Population Pyknosed Nuclei (%) (U2OS [2]; [9]): 8%
Population Tubulin-Different-Phenotype (%) (U2OS [2]; [9]): 18%
Total Cell Count (U2OS [2]; [9]): 94
Population Apoptotic (%) (U2OS [2]; [10]): 66%
Population Fragmented Nuclei (%) (U2OS [2]; [10]): 2%
Population Healthy Nuclei (%) (U2OS [2]; [10]): 91%
Population Hoechst High Intensity Objects (%) (U2OS [2]; [10]): 1%
Population Membrane Permeable-Phenotype (%) (U2OS [2]; [10]): 5%
Population Mitochondria Different-Phenotype (%) (U2OS [2]; [10]): 33%
Population Mitotic Cells (%) (U2OS [2]; [10]): 33%
Population Normal (%) (U2OS [2]; [10]): 98%
Population Pyknosed Nuclei (%) (U2OS [2]; [10]): 6%
Population Tubulin-Different-Phenotype (%) (U2OS [2]; [10]): 29%
Total Cell Count (U2OS [2]; [10]): 193
Population Apoptotic (%) (U2OS [2]; [11]): 0%
Population Fragmented Nuclei (%) (U2OS [2]; [11]): 6%
Population Healthy Nuclei (%) (U2OS [2]; [11]): 89%
Population Hoechst High Intensity Objects (%) (U2OS [2]; [11]): 16%
Population Mitochondria Different-Phenotype (%) (U2OS [2]; [11]): 30%
Population Mitotic Cells (%) (U2OS [2]; [11]): 100%
Population Normal (%) (U2OS [2]; [11]): 83%
Population Pyknosed Nuclei (%) (U2OS [2]; [11]): 4%
Population Tubulin-Different-Phenotype (%) (U2OS [2]; [11]): 37%
Total Cell Count (U2OS [2]; [11]): 118
Population Apoptotic (%) (U2OS [2]; [12]): 57%
Population Fragmented Nuclei (%) (U2OS [2]; [12]): 7%
Population Healthy Nuclei (%) (U2OS [2]; [12]): 85%
Population Hoechst High Intensity Objects (%) (U2OS [2]; [12]): 3%
Population Membrane Permeable-Phenotype (%) (U2OS [2]; [12]): 37%
Population Mitochondria Different-Phenotype (%) (U2OS [2]; [12]): 23%
Population Mitotic Cells (%) (U2OS [2]; [12]): 42%
Population Normal (%) (U2OS [2]; [12]): 96%
Population Pyknosed Nuclei (%) (U2OS [2]; [12]): 7%
Population Tubulin-Different-Phenotype (%) (U2OS [2]; [12]): 16%
Total Cell Count (U2OS [2]; [12]): 196
Population Apoptotic (%) (U2OS [2]; [13]): 36%
Population Fragmented Nuclei (%) (U2OS [2]; [13]): 6%
Population Healthy Nuclei (%) (U2OS [2]; [13]): 81%
Population Hoechst High Intensity Objects (%) (U2OS [2]; [13]): 10%
Population Membrane Permeable-Phenotype (%) (U2OS [2]; [13]): 28%
Population Mitochondria Different-Phenotype (%) (U2OS [2]; [13]): 35%
Population Mitotic Cells (%) (U2OS [2]; [13]): 63%
Population Normal (%) (U2OS [2]; [13]): 89%
Population Pyknosed Nuclei (%) (U2OS [2]; [13]): 12%
Population Tubulin-Different-Phenotype (%) (U2OS [2]; [13]): 20%
Total Cell Count (U2OS [2]; [13]): 101
Population Apoptotic (%) (U2OS [2]; [14]): 26%
Population Fragmented Nuclei (%) (U2OS [2]; [14]): 3%
Population Healthy Nuclei (%) (U2OS [2]; [14]): 91%
Population Hoechst High Intensity Objects (%) (U2OS [2]; [14]): 1%
Population Membrane Permeable-Phenotype (%) (U2OS [2]; [14]): 5%
Population Mitochondria Different-Phenotype (%) (U2OS [2]; [14]): 27%
Population Mitotic Cells (%) (U2OS [2]; [14]): 73%
Population Normal (%) (U2OS [2]; [14]): 98%
Population Pyknosed Nuclei (%) (U2OS [2]; [14]): 5%
Population Tubulin-Different-Phenotype (%) (U2OS [2]; [14]): 30%
Total Cell Count (U2OS [2]; [14]): 263
Population Apoptotic (%) (U2OS [2]; [15]): 12%
Population Fragmented Nuclei (%) (U2OS [2]; [15]): 2%
Population Healthy Nuclei (%) (U2OS [2]; [15]): 90%
Population Hoechst High Intensity Objects (%) (U2OS [2]; [15]): 8%
Population Membrane Permeable-Phenotype (%) (U2OS [2]; [15]): 8%
Population Mitochondria Different-Phenotype (%) (U2OS [2]; [15]): 34%
Population Mitotic Cells (%) (U2OS [2]; [15]): 87%
Population Normal (%) (U2OS [2]; [15]): 91%
Population Pyknosed Nuclei (%) (U2OS [2]; [15]): 6%
Population Tubulin-Different-Phenotype (%) (U2OS [2]; [15]): 36%
Total Cell Count (U2OS [2]; [15]): 133
